Laboratory results published in ChEMBL document CHEMBL4351026, “Antifungal activity, mode of action variability, and subcellular distribution of coumarin-based antifungal azoles” (Eur J Med Chem, 2019).
Values after ≈ are worked out from the molar mass of the structure shown. Active and inactive are the calls of the source. The calls are words filed in the database; no cut-off is given here.

Legend:
Candida albicans [1] = experiment: Antifungal activity against Candida albicans ATCC 90028 assessed as reduction in fungal cell growth incubated for 24 hrs by MTT based broth double dilution method; format: functional; conditions: ATCC 90028, 24 h
Procedure, shortened: (§1)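 Broth double-dilution in Casitone broth. Starter cultures were grown 24 or 48 h at 37 °C, 5% CO₂, diluted 1:100, and added to serial two-fold dilutions at 64 to 0.007 µg/mL. Final inoculum was 5 x 10^4 to 5 x 10^5 CFU/mL; DMSO was 0.0012–1.3%. Plates were incubated at 37 °C, 5% CO₂, then MTT was added for 2 h. MIC followed CLSI M27-A3. Triplicates, two independent experiments.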

Candida albicans [2] = experiment: Antifungal activity against Candida albicans ATCC 90028 assessed as reduction in fungal cell growth incubated for 48 hrs by MTT based broth double dilution method; format: functional; conditions: ATCC 90028, 48 h; procedure, shortened: as §1
Candida parapsilosis [3] = experiment: Antifungal activity against Candida parapsilosis ATCC 22019 assessed as reduction in fungal cell growth incubated for 24 hrs by MTT based broth double dilution method; format: functional; conditions: Lodderomyces parapsilosis, ATCC 22019, 24 h; procedure, shortened: as §1
[4] = test system: Meyerozyma guilliermondii; experiment: Antifungal activity against Candida guilliermondii T-47 assessed as reduction in fungal cell growth incubated for 24 hrs by MTT based broth double dilution method; format: functional; conditions: T-47, 24 h; procedure, shortened: as §1
Nakaseomyces glabratus [5] = experiment: Antifungal activity against Candida glabrata 192 assessed as reduction in fungal cell growth incubated for 24 hrs by MTT based broth double dilution method; format: functional; conditions: Nakaseomyces glabratus, 192, 24 h; procedure, shortened: as §1
Candida dubliniensis = experiment: Antifungal activity against Candida dubliniensis T-99 assessed as reduction in fungal cell growth incubated for 24 hrs by MTT based broth double dilution method; format: functional; conditions: T-99, 24 h; procedure, shortened: as §1
Candida albicans [6] = experiment: Antifungal activity against Candida albicans SN152 assessed as reduction in fungal cell growth incubated for 48 hrs by MTT based broth double dilution method; format: functional; conditions: SN152, 48 h; procedure, shortened: as §1
Candida albicans [7] = experiment: Antifungal activity against ERG11/ERG3 knocked out Candida albicans SN152 assessed as zone of inhibition at 25 ug […] by disk diffusion method; format: functional, organism-based
Nakaseomyces glabratus [8] = experiment: Antifungal activity against Candida glabrata 192 assessed as reduction in fungal cell growth incubated for 48 hrs by MTT based broth double dilution method; format: functional; conditions: Nakaseomyces glabratus, 192, 48 h; procedure, shortened: as §1
Nakaseomyces glabratus [9] = experiment: Antifungal activity against Candida glabrata ATCC 2001 assessed as reduction in fungal cell growth incubated for 24 hrs by MTT based broth double dilution method; format: functional; conditions: ATCC 2001, 24 h; procedure, shortened: as §1
[10] = Drug distribution in Candida albicans SN152 assessed as subcellular compound distribution at 10 uM incubated for 60 mins by fluorescent imaging analysis; format: ADME; conditions: 1 h
Procedure, shortened: (§2)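 Yeast were grown overnight at 30 °C in YPD liquid, diluted 1:10, and grown 2 h at 30 °C to log phase. Fluorescent azole was added at 10 µM final and incubated 60 min in the dark. Cells were washed once in PBS and imaged on slides in bright field and fluorescence (ex 427 nm, em 510 nm).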

Nakaseomyces glabratus [11] = experiment: Antifungal activity against Candida glabrata ATCC 66032 assessed as reduction in fungal cell growth incubated for 48 hrs by MTT based broth double dilution method; format: functional; conditions: ATCC 66032, 48 h; procedure, shortened: as §1
[12] = Drug distribution in Candida glabrata 2001 assessed as subcellular compound distribution at 10 uM incubated for 60 mins by fluorescent imaging analysis; format: ADME; conditions: nakaseomyces glabratus, 1 h; procedure, shortened: as §2
Candida albicans [13] = experiment: Antifungal activity against Candida albicans P-87 assessed as reduction in fungal cell growth incubated for 24 hrs by MTT based broth double dilution method; format: functional; conditions: P-87, 24 h; procedure, shortened: as §1
Candida albicans [14] = experiment: Antifungal activity against Candida albicans SN152 assessed as zone inhibition at 25 ug incubated for 24 hrs by disk diffusion method; format: functional, organism-based
Procedure, shortened: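 Strains were streaked on YPD agar and grown at 30 °C: 24 h for parental SN152, 48 h for the erg11ΔΔ erg3ΔΔ mutant. Colonies were suspended in PBS and adjusted to OD 0.02 (SN152) or 0.03 (mutant), then spread on Casitone plates. A 6-mm disk loaded with 25 µg compound was placed centrally. Plates were incubated at 30 °C and photographed after 24 h.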

Candida albicans [15] = experiment: Antifungal activity against Candida albicans SN152 assessed as reduction in fungal cell growth incubated for 24 hrs by MTT based broth double dilution method; format: functional; conditions: SN152, 24 h; procedure, shortened: as §1
Nakaseomyces glabratus [16] = experiment: Antifungal activity against Candida glabrata ATCC 66032 assessed as reduction in fungal cell growth incubated for 24 hrs by MTT based broth double dilution method; format: functional; conditions: ATCC 66032, 24 h; procedure, shortened: as §1
Candida parapsilosis [17] = experiment: Antifungal activity against Candida parapsilosis ATCC 90018 assessed as reduction in fungal cell growth incubated for 24 hrs by MTT based broth double dilution method; format: functional; conditions: Lodderomyces parapsilosis, ATCC 90018, 24 h; procedure, shortened: as §1
Cytochrome P450 3A4 = Cytochrome P450 3A4 (Homo sapiens, UniProt P08684); experiment: Inhibition of recombinant human CYP3A4 using Luciferin-PPXE as substrate preincubated for 10 mins followed by NADPH addition measured after 15 mins by luminometric method; format: ADME
Procedure, shortened: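 P450-Glo luminescent assay, Luciferin-PPXE substrate. Compound was mixed with membranes containing recombinant human CYP3A4; controls were vehicle with membranes lacking CYP3A4. After 10 min preincubation at 37 °C, NADPH regeneration reagent was added and the mixture kept 15 min at 37 °C. Luciferin detection reagent stopped the reaction; after 20 min at room temperature, luminescence was read. Duplicates.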

[18] = Cytotoxicity against human HepG2 cells assessed as reduction in cell viability at 5 to 50 uM incubated for 24 hrs by XTT assay relative to control; format: cell-based; conditions: read-out: INH
Procedure, shortened: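 HepG2 cells were maintained in RPMI with 15% FBS, 1% NEAA, 1% pyruvate and pen-strep-nystatin at 37 °C and 5% CO2. 4000 cells/well were plated on poly-D-lysine coating and given fresh medium after 24 h. Compounds were dosed at 5–50 µM from 1 mM stocks in 10% DMSO/0.3% Tween/PBS and incubated 24 h. Viability was read by XTT (2 h, 37 °C) at 475 nm against 660 nm.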

HEK-293T = experiment: Cytotoxicity against human HEK293T cells assessed as reduction in cell viability at 5 to 50 uM incubated for 24 hrs by XTT assay relative to control; format: cell-based; conditions: hek-293t, 24 h, 50 µM
Procedure, shortened: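 HEK-293T cells were grown in DMEM with 10% FBS, 1% NEAA, 1% pyruvate and pen-strep-nystatin at 37 °C and 5% CO2. 7000 cells/well were seeded on poly-D-lysine-coated wells. After 24 h the medium was renewed and compounds were added at 5–50 µM from 1 mM stocks in 10% DMSO/0.3% Tween/PBS. After 24 h, XTT was added for 2 h at 37 °C, with absorbance read at 475 nm (reference 660 nm).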

Chain of Cytochrome P450 3A4 (P08684 whole entry): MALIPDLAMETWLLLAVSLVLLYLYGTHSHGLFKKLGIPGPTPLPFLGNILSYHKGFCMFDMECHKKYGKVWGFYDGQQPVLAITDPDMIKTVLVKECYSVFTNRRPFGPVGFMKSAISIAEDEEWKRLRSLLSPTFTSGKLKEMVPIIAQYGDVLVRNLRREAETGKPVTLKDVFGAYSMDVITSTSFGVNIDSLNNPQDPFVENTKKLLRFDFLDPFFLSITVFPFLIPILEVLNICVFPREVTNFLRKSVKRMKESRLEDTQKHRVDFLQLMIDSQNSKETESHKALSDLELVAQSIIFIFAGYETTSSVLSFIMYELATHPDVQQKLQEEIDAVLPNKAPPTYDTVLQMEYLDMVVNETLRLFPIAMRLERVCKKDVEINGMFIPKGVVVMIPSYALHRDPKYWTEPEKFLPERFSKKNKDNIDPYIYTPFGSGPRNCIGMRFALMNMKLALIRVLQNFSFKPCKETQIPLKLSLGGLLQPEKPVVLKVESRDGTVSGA

SMILES: CCN(CC)c1ccc2cc(C(=O)NCC(O)(Cn3cncn3)c3ccc(F)cc3F)c(=O)oc2c1 (racemic)
- MIC (Candida albicans [1]): 0.06 µg/mL (≈ 0.121 µM)
- MIC (Candida albicans [2]): 0.125 µg/mL (≈ 0.251 µM)
- MIC (Candida parapsilosis [3]): 1 µg/mL (≈ 2.01 µM)
- MIC [4]: 1 µg/mL (≈ 2.01 µM)
- MIC (Nakaseomyces glabratus [5]): 8 µg/mL (≈ 16.1 µM)
- MIC (Candida dubliniensis): 1 µg/mL (≈ 2.01 µM)
- MIC (Candida albicans [6]): 0.125 µg/mL (≈ 0.251 µM)
- inhibition zone (IZ) (Candida albicans [7]): inactive
- MIC (Nakaseomyces glabratus [8]): > 64 µg/mL
- MIC (Nakaseomyces glabratus [9]): 16 µg/mL (≈ 32.2 µM)
- Drug uptake [10]: Active
- MIC (Nakaseomyces glabratus [11]): > 64 µg/mL
- Drug uptake [12]: Active
- MIC (Candida albicans [13]): 0.06 µg/mL (≈ 0.121 µM)
- inhibition zone (IZ) (Candida albicans [14]): Active
- MIC (Candida albicans [15]): 0.03 µg/mL (≈ 0.0603 µM)
- MIC (Nakaseomyces glabratus [16]): 4 µg/mL (≈ 8.04 µM)
- MIC (Candida parapsilosis [17]): 0.125 µg/mL (≈ 0.251 µM)
- IC50 (Cytochrome P450 3A4): 1020 nM

SMILES: CCN(CC)c1ccc2cc(C(=O)NCC(O)(Cn3ccnc3)c3ccc(F)cc3F)c(=O)oc2c1 (racemic)
- MIC (Candida albicans [1]): 0.015 µg/mL (≈ 0.0302 µM)
- MIC (Candida albicans [2]): 0.06 µg/mL (≈ 0.121 µM)
- MIC (Candida parapsilosis [3]): 0.125 µg/mL (≈ 0.252 µM)
- MIC [4]: 0.5 µg/mL (≈ 1.01 µM)
- MIC (Nakaseomyces glabratus [5]): 2 µg/mL (≈ 4.03 µM)
- MIC (Candida dubliniensis): 0.5 µg/mL (≈ 1.01 µM)
- MIC (Candida albicans [6]): 0.125 µg/mL (≈ 0.252 µM)
- inhibition zone (IZ) (Candida albicans [7]): Active
- MIC (Nakaseomyces glabratus [8]): 4 µg/mL (≈ 8.06 µM)
- MIC (Nakaseomyces glabratus [9]): 8 µg/mL (≈ 16.1 µM)
- Drug uptake [10]: Active
- MIC (Nakaseomyces glabratus [11]): 32 µg/mL (≈ 64.4 µM)
- Drug uptake [12]: Active
- MIC (Candida albicans [13]): 0.06 µg/mL (≈ 0.121 µM)
- inhibition zone (IZ) (Candida albicans [14]): Active
- MIC (Candida albicans [15]): 0.06 µg/mL (≈ 0.121 µM)
- MIC (Nakaseomyces glabratus [16]): 8 µg/mL (≈ 16.1 µM)
- MIC (Candida parapsilosis [17]): 0.015 µg/mL (≈ 0.0302 µM)
- IC50 (Cytochrome P450 3A4): 1310 nM

SMILES: C[C@@H](c1ncncc1F)[C@](O)(Cn1cncn1)c1ccc(F)cc1F [VORICONAZOLE]
- MIC (Candida albicans [1]): 0.007 µg/mL (≈ 0.02 µM)
- cytotoxicity at 24 h, up to 50 µM [18]: < 40%
- MIC (Candida albicans [2]): 0.007 µg/mL (≈ 0.02 µM)
- MIC (Candida parapsilosis [3]): 0.03 µg/mL (≈ 0.0859 µM)
- MIC [4]: 0.06 µg/mL (≈ 0.172 µM)
- MIC (Nakaseomyces glabratus [5]): 0.125 µg/mL (≈ 0.358 µM)
- Activity (HEK-293T): < 40%
- MIC (Candida dubliniensis): 0.06 µg/mL (≈ 0.172 µM)
- MIC (Candida albicans [6]): 0.007 µg/mL (≈ 0.02 µM)
- inhibition zone (IZ) (Candida albicans [7]): inactive
- MIC (Nakaseomyces glabratus [8]): 0.25 µg/mL (≈ 0.716 µM)
- MIC (Nakaseomyces glabratus [9]): 2 µg/mL (≈ 5.73 µM)
- MIC (Nakaseomyces glabratus [11]): 4 µg/mL (≈ 11.5 µM)
- MIC (Candida albicans [13]): 0.007 µg/mL (≈ 0.02 µM)
- inhibition zone (IZ) (Candida albicans [14]): Active
- MIC (Candida albicans [15]): 0.007 µg/mL (≈ 0.02 µM)
- MIC (Nakaseomyces glabratus [16]): 0.5 µg/mL (≈ 1.43 µM)
- MIC (Candida parapsilosis [17]): 0.015 µg/mL (≈ 0.0429 µM)
